How the values were obtained:
UACC-257 = test: Antiproliferative activity against human UACC257 cells after 48 hrs; format: functional; settings: UACC-257, 48 h
Summary of the method: (§1)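 NCI 60-cell-line screen. Lines grown in RPMI 1640 with 5% fetal bovine serum and 2 mM L-glutamine, plated at 5,000–40,000 cells/well according to doubling time, left 24 h at 37 °C in 5% CO2. Drug stocks in DMSO at 400-fold the top final concentration. Five 10-fold dilutions, 10−4 to 10−8 M, incubated 48 h. Growth read spectrophotometrically as net protein; GI50 taken as 50% reduction.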

LOX IMVI = test: Antiproliferative activity against human LOXIMVI cells after 48 hrs; format: functional
Summary of the method: (§2)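 NCI 60-cell screen. Cells were grown in RPMI 1640 with 5% FBS and 2 mM L-glutamine, then plated at 5,000–40,000 cells/well according to doubling time and preincubated for 24 h at 37 °C in 5% CO2. Compounds were dissolved in DMSO at 400× the top final concentration and tested at five 10-fold dilutions from 10−4 to 10−8 M for 48 h. Growth was read spectrophotometrically; GI50 is 50% net protein reduction.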

CAKI-1 = test: Antiproliferative activity against human CAKI1 cells after 48 hrs; format: functional; settings: CAKI-1, 48 h; summary of the method: as §2
DU-145 = test: Antiproliferative activity against human DU145 cells after 48 hrs; format: functional; settings: DU-145, 48 h; summary of the method: as §2
[1] = Antiproliferative activity against human HL60(TB) cells after 48 hrs; format: functional, HL-60(TB); settings: HL-60, 48 h
Summary of the method: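 NCI 60-line panel screen: cells grown in RPMI 1640 with 5% fetal bovine serum and 2 mM L-glutamine, plated at 5,000–40,000 cells/well by doubling time, and preincubated 24 h at 37 °C in 5% CO2. Drugs were solubilised in DMSO at 400-fold the final maximum and tested at five 10-fold dilutions from 10−4 to 10−8 M for 48 h. Net protein was read spectrophotometrically, and the concentration giving 50% reduction was reported as log10 GI50.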

HOP-92 = test: Antiproliferative activity against human HOP92 cells after 48 hrs; format: functional; settings: HOP-92, 48 h; summary of the method: as §2
MDA-MB-231 = test: Antiproliferative activity against human MDA-MB-231 cells after 48 hrs; format: functional; settings: MDA-MB-231, 48 h; summary of the method: as §2
SK-MEL-2 = test: Antiproliferative activity against human SKMEL2 cells after 48 hrs; format: functional; settings: SK-MEL-2, 48 h; summary of the method: as §2
[2] = Antiproliferative activity against human NCI-ADR-RES cells after 48 hrs; format: functional; summary of the method: as §2
786-0 = test: Antiproliferative activity against human 786-0 cells after 48 hrs; format: functional; settings: 786-0, 48 h; summary of the method: as §2
SNB-19 = test: Antiproliferative activity against human SNB19 cells after 48 hrs; format: functional; settings: SNB-19, 48 h; summary of the method: as §2
SK-OV-3 = test: Antiproliferative activity against human SKOV3 cells after 48 hrs; format: functional; settings: SK-OV-3, 48 h; summary of the method: as §2
SF-295 = test: Antiproliferative activity against human SF295 cells after 48 hrs; format: functional; settings: SF-295, 48 h; summary of the method: as §2
NCI-H322M = test: Antiproliferative activity against human NCI-H322M cells after 48 hrs; format: functional; summary of the method: as §2
T47D = test: Antiproliferative activity against human T47D cells after 48 hrs; format: functional; summary of the method: as §1
A498 = test: Antiproliferative activity against human A498 cells after 48 hrs; format: functional; settings: A498, 48 h; summary of the method: as §2
KM12 = test: Antiproliferative activity against human KM12 cells after 48 hrs; format: functional; settings: Homo sapiens, KM12, 48 h; summary of the method: as §2
NCI-H460 = test: Antiproliferative activity against human NCI-H460 cells after 48 hrs; format: functional; settings: NCI-H460, 48 h; summary of the method: as §2
PC-3 = test: Antiproliferative activity against human PC3 cells after 48 hrs; format: functional; settings: PC-3, 48 h; summary of the method: as §2
HCT-15 = test: Antiproliferative activity against human HCT15 cells after 48 hrs; format: functional; settings: Homo sapiens, HCT-15, 48 h; summary of the method: as §2
SN12C = test: Antiproliferative activity against human SN12C cells after 48 hrs; format: functional; summary of the method: as §2
IGROV-1 = test: Antiproliferative activity against human IGROV1 cells after 48 hrs; format: functional; settings: IGROV-1, 48 h; summary of the method: as §2
UACC-62 = test: Antiproliferative activity against human UACC62 cells after 48 hrs; format: functional; settings: UACC-62, 48 h; summary of the method: as §1
UO-31 = test: Antiproliferative activity against human UO31 cells after 48 hrs; format: functional; settings: UO-31, 48 h; summary of the method: as §1
M14 = test: Antiproliferative activity against human M14 cells after 48 hrs; format: functional; settings: M14, 48 h; summary of the method: as §2
SK-MEL-28 = test: Antiproliferative activity against human SKMEL28 cells after 48 hrs; format: functional; settings: SK-MEL-28, 48 h; summary of the method: as §2
HT-29 = test: Antiproliferative activity against human HT29 cells after 48 hrs; format: functional; settings: HT-29, 48 h; summary of the method: as §2
HOP-62 = test: Antiproliferative activity against human HOP62 cells after 48 hrs; format: functional; settings: HOP-62, 48 h; summary of the method: as §2
MOLT-4 = test: Antiproliferative activity against human MOLT4 cells after 48 hrs; format: functional; settings: MOLT-4, 48 h; summary of the method: as §2
TK-10 = test: Antiproliferative activity against human TK10 cells after 48 hrs; format: functional; settings: TK-10, 48 h; summary of the method: as §1
[3] = read-out: Log LC50 (the source's name) (converted)

## CCCCCCCCCCCCCCN[C@H](CO)[C@H](O)c1ccc([N+](=O)[O-])cc1.Cl
UACC-257
  GI50: 4.27 µM
UACC-257; [3]
  CC50: 93.3 µM
UACC-257; read-out: Log TGI (converted)
  TGI: 20.9 µM
LOX IMVI
  GI50: 1.74 µM
  LC50: 6.03 µM
LOX IMVI; read-out: Log TGI (converted)
  TGI: 3.24 µM
CAKI-1
  GI50: 7.59 µM
CAKI-1; [3]
  CC50: 67.6 µM
CAKI-1; read-out: Log TGI (converted)
  TGI: 24 µM
DU-145
  GI50: 1.55 µM
DU-145; [3]
  CC50: 5.37 µM
DU-145; read-out: Log TGI (converted)
  TGI: 2.88 µM
[1]
  GI50: 2.04 µM
  LC50: 15.1 µM
[1]; read-out: Log TGI (converted)
  TGI: 4.79 µM
HOP-92
  GI50: 1.26 µM
  LC50: 6.17 µM
HOP-92; read-out: Log TGI (converted)
  TGI: 2.75 µM
MDA-MB-231
  GI50: 2 µM
  LC50 (50% lethal concentration): 7.76 µM
MDA-MB-231; read-out: Log TGI (converted)
  TGI: 3.89 µM
SK-MEL-2
  GI50: 3.31 µM
  LC50: > 100 µM
SK-MEL-2; read-out: Log TGI (converted)
  TGI: 8.13 µM
[2]
  GI50: 2.04 µM
  LC50: 8.91 µM
[2]; read-out: Log TGI (converted)
  TGI: 4.27 µM
786-0
  GI50: 1.62 µM
786-0; [3]
  CC50: 5.75 µM
786-0; read-out: Log TGI (converted)
  TGI: 3.09 µM
SNB-19
  GI50: 1.74 µM
SNB-19; read-out: Log TGI (converted)
  TGI: 3.55 µM
SK-OV-3
  GI50: 8.91 µM
SK-OV-3; [3]
  CC50: 79.4 µM
SK-OV-3; read-out: Log TGI (converted)
  TGI: 27.5 µM
SF-295
  GI50: 2.24 µM
  LC50: 9.77 µM
SF-295; read-out: Log TGI (converted)
  TGI: 4.68 µM
NCI-H322M
  GI50: 4.79 µM
NCI-H322M; [3]
  CC50: 42.7 µM
NCI-H322M; read-out: Log TGI (converted)
  TGI: 14.8 µM
T47D
  GI50: 3.8 µM
T47D; [3]
  CC50: 87.1 µM
T47D; read-out: Log TGI (converted)
  TGI: 14.1 µM
A498
  GI50: 6.76 µM
A498; [3]
  CC50: 93.3 µM
A498; read-out: Log TGI (converted)
  TGI: 26.9 µM
KM12
  GI50: 1.86 µM
KM12; [3]
  CC50: 6.17 µM
KM12; read-out: Log TGI (converted)
  TGI: 3.39 µM
NCI-H460
  GI50: 1.91 µM
NCI-H460; read-out: Log TGI (converted)
  TGI: 3.55 µM
PC-3
  GI50: 1.74 µM
PC-3; read-out: Log TGI (converted)
  TGI: 3.16 µM
HCT-15
  GI50: 1.86 µM
HCT-15; read-out: Log TGI (converted)
  TGI: 3.47 µM
SN12C
  GI50: 2.19 µM
  LC50 (50% net cell kill): > 100 µM
SN12C; read-out: Log TGI (converted)
  TGI: 4.79 µM
IGROV-1
  GI50: 1.91 µM
IGROV-1; read-out: Log TGI (converted)
  TGI: 3.63 µM
UACC-62
  GI50: 6.46 µM
  LC50: 75.9 µM
UACC-62; read-out: Log TGI (converted)
  TGI: 24 µM
UO-31
  GI50: 4.27 µM
  LC50: 87.1 µM
UO-31; read-out: Log TGI (converted)
  TGI: 18.6 µM
M14
  GI50: 2.04 µM
  LC50: 6.92 µM
M14; read-out: Log TGI (converted)
  TGI: 3.72 µM
SK-MEL-28
  GI50: 1.91 µM
  LC50: 6.03 µM
SK-MEL-28; read-out: Log TGI (converted)
  TGI: 3.39 µM
HT-29
  GI50: 1.86 µM
HT-29; read-out: Log TGI (converted)
  TGI: 3.47 µM
HOP-62
  GI50: 1.91 µM
HOP-62; [3]
  CC50: 6.31 µM
HOP-62; read-out: Log TGI (converted)
  TGI: 3.47 µM
MOLT-4
  GI50: 1.62 µM
  LC50: 7.59 µM
MOLT-4; read-out: Log TGI (converted)
  TGI: 3.55 µM
TK-10
  GI50: 10.5 µM
TK-10; [3]
  CC50: 66.1 µM
TK-10; read-out: Log TGI (converted)
  TGI: 26.3 µM

— ChEMBL document CHEMBL1143122, “Novel analogs of D-e-MAPP and B13. Part 1: synthesis and evaluation as potential anticancer agents” (Bioorg Med Chem, 2008)
